Measurements taken from ChEMBL document CHEMBL1130288, “(3R)-N-(1-(tert-butylcarbonylmethyl)-2,3-dihydro-2-oxo-5-(2-pyridyl)-1H-1,4-benzodiazepin-3-yl)-N'-(3-(methylamino)phenyl)urea (YF476): a potent and orally active gastrin/CCK-B antagonist” (J Med Chem, 1997).

Assays:
[1] = test system: Canis familiaris; assay: Compound at an peroral dose of 0.3 uM/Kg was tested for the inhibition of pentagastrin-induced gastric acid secretion in heidenhain pouch dogs; assay type: functional, Canis lupus familiaris, Stomach
Procedure, shortened: (§1)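 Male beagle dogs with Heidenhain pouch, food withheld 18 h (water free). Pentagastrin 8 µmol/kg/h infused via femoral vein from 3 h before until 6 h after oral dosing. Gastric juice collected every 15 min; acidity by automatic titration with 0.05 N NaOH to pH 7.0. Inhibition relative to values just before dosing.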

[2] = test system: Canis familiaris; assay: Compound at an peroral dose of 3 uM/Kg was tested for the inhibition of pentagastrin-induced gastric acid secretion in heidenhain pouch dogs; assay type: functional, Canis lupus familiaris, Stomach; procedure, shortened: as §1
[3] = test system: Rattus norvegicus; assay: Inhibition of pentagastrin-induced gastric acid secretion in anathesized rats at 0.1 uM/Kg upon intravenous administration; assay type: functional, Stomach
Procedure, shortened: (§2)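 Anesthetized rats, pylorus-ligated with duodenal cannula. Stomach perfused with saline (pH 7.0) at 3 mL/min. Acid output by continuous pH-stat titration with 25 mM NaOH to pH 7.0, per 10 min. Pentagastrin infused iv via femoral vein. Compound in polyethylene glycol 300 given iv 1 h after pentagastrin start. ED50 is the dose reducing acid to 50% of maximum.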

[4] = biological target: Cholecystokinin receptor (Rattus norvegicus) (UniProt P30551+P30553); assay: Ratio of inhibitory concentration; CCK-A receptor to CCK-B receptor; assay type: protein assay
[5] = biological target: T1, Cholecystokinin receptor type A (Rattus norvegicus, UniProt P30551); assay: Inhibitory concentration against radioligand [3 H]L-364,718 binding to gastrin/Cholecystokinin type A receptor from rat pancreas
T1 sequence (P30551 whole entry): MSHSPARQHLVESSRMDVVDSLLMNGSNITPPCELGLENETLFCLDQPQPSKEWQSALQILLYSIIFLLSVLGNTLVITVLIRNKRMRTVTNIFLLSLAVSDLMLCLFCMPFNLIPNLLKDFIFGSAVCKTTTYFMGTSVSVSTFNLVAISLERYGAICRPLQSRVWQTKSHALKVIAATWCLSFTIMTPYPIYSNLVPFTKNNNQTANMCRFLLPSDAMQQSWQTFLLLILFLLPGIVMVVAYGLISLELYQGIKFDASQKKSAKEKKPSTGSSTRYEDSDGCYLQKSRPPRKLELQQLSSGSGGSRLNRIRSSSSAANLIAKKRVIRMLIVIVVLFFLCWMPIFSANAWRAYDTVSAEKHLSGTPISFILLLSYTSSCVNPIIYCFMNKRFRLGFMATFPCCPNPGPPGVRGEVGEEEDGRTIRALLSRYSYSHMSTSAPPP
Procedure, shortened: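 Rat pancreas membranes in 50 mM Tris-HCl pH 7.7 containing BSA, MgCl2, bacitracin and DTT. Incubated 30 min at 37 °C with [3H]L-364,718 and compound (in DMSO). Filtration, scintillation counting. Nonspecific binding with […] L-364,718. IC50 is the concentration inhibiting specific binding by 50%.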

[6] = biological target: T2, Gastrin/cholecystokinin type B receptor (Rattus norvegicus, UniProt P30553); assay: Inhibitory concentration against radioligand [125I]CCK-8 binding to gastrin/Cholecystokinin type B receptor from rat brain
T2 sequence (P30553 whole entry): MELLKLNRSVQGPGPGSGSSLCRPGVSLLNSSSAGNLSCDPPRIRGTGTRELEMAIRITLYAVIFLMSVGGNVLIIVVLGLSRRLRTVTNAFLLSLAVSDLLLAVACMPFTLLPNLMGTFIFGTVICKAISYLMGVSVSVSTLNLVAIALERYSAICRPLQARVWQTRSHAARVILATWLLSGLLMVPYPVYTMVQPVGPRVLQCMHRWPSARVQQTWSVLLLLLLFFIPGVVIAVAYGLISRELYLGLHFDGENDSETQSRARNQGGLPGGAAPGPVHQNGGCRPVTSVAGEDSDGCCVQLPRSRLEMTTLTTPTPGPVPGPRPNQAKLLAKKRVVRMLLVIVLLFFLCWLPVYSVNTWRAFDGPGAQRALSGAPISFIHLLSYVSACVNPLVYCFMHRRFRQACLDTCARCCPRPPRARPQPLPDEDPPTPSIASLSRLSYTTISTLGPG
Procedure, shortened: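 SD rat whole-brain membranes prepared by sucrose homogenisation, differential centrifugation and Triton X-100 wash. Incubated 120 min at 25 °C with [125I]BH-CCK-8 and compound (in DMSO) in 10 mM HEPES pH 6.5 with NaCl, MgCl2, EDTA, bacitracin. Filtration, γ-counting. Nonspecific binding with […] CCK-8. IC50 is the concentration giving 50% inhibition of specific binding.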

[7] = test system: Rattus norvegicus; assay: Inhibition of pentagastrin-induced gastric acid secretion in Dawley rats following intravenous administration; assay type: functional; conditions: Stomach; procedure, shortened: as §2
[8] = test system: Canis familiaris; assay: Compound at an peroral dose of 0.03 uM/Kg was tested for the inhibition of pentagastrin-induced gastric acid secretion in heidenhain pouch dogs; assay type: functional, Canis lupus familiaris, Stomach; procedure, shortened: as §1
[9] = test system: Canis familiaris; assay: Concentration required to inhibit pentagastrin-induced gastric acid secretion in heidenhain pouch dogs upon intravenous administration; assay type: functional; conditions: Canis lupus familiaris, Stomach
Procedure, shortened: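 Male beagle dogs with Heidenhain pouch, fasted 18 h with water allowed. Pentagastrin infused at 8 µmol/kg/h through femoral vein. Compound dissolved in DMF and given iv 3 h after infusion start. Juice collected every 15 min, volume measured, acidity titrated with 0.05 N NaOH to pH 7.0.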

[10] = test system: Canis familiaris; assay: Concentration required to inhibit pentagastrin-induced gastric acid secretion in heidenhain pouch dogs upon peroral administration; assay type: functional; conditions: Canis lupus familiaris, Stomach, po; procedure, shortened: as §1
[11] = test system: Canis familiaris; assay: Compound at an peroral dose of 0.1 uM/Kg was tested for the inhibition of pentagastrin-induced gastric acid secretion in heidenhain pouch dogs; assay type: functional, Canis lupus familiaris, Stomach; procedure, shortened: as §1
[12] = test system: Canis familiaris; assay: Compound at an peroral dose of 1 umol/kg was tested for the inhibition of pentagastrin-induced gastric acid secretion in heidenhain pouch dogs; assay type: functional; conditions: Canis lupus familiaris, Stomach, po; procedure, shortened: as §1
[13] = test system: Rattus norvegicus; assay: Inhibition of pentagastrin-induced gastric acid secretion in anathesized rats upon intravenous administration; assay type: functional; conditions: Stomach; procedure, shortened: as §2
[14] = test system: Rattus norvegicus; assay: Inhibition of pentagastrin-induced gastric acid secretion in anathesized rats at 0.03 uM/Kg upon intravenous administration; assay type: functional, Stomach; procedure, shortened: as §2

SMILES | Inhibition [3] | Ratio [4] | IC50 [5] | IC50 [6] | other results
Cc1cccc(NC(=O)N[C@@H]2N=C(c3ccccn3)c3ccccc3N(CC(=O)C(C)(C)C)C2=O)c1 | 78% | 1070 | 0.47 µM |  | Inhibition [1]: 7%; Inhibition [2]: 97%
CC(C)(C)C(=O)CN1C(=O)C(NC(=O)Nc2cccc(C(=O)O)c2)N=C(c2ccccc2)c2ccccc21 (configuration not stated) | 56% | 626 | 2.06 µM | 0.00329 µM | 
CNc1cccc(NC(=O)N[C@@H]2N=C(c3ccccc3)c3ccccc3N(CC(=O)C(C)(C)C)C2=O)c1 | 80% | 1090 |  |  | 
CC(C)(C)C(=O)CN1C(=O)C(NC(=O)Nc2cccc(C#N)c2)N=C(c2ccccc2)c2ccccc21 (configuration not stated) | 65% | 542 | 0.7 µM | 0.00129 µM | 
CC(C)(C)C(=O)CN1C(=O)[C@H](NC(=O)Nc2cccc(N3CCCC3)c2)N=C(c2ccccc2)c2ccccc21 | 79% | 923 | 0.157 µM | 0.00017 µM | 
CC(C)(C)C(=O)CN1C(=O)C(NC(=O)Nc2cccc(NC=O)c2)N=C(c2ccccc2)c2ccccc21 (configuration not stated) | 74% | 951 | 0.561 µM | 0.00059 µM | 
CC(C)(C)C(=O)CN1C(=O)[C@H](NC(=O)Nc2cccc(N)c2)N=C(c2ccccc2)c2ccccc21 | 75% | 1910 |  |  | 
CN(C)c1cccc(NC(=O)N[C@@H]2N=C(c3ccccc3)c3ccccc3N(CC(=O)C(C)(C)C)C2=O)c1 | 65% | 423 | 0.089 µM | 0.00021 µM | Inhibition [2]: 99%; ED50 [7]: 0.012 µmol/kg
CNc1cccc(NC(=O)N[C@@H]2N=C(c3ccccn3)c3ccccc3N(CC(=O)C(C)(C)C)C2=O)c1 [NETAZEPIDE] | 87% | 5020 |  |  | Inhibition [8]: 65%; ED50 [9]: 0.018 µmol/kg; ED50 [10]: 0.021 µmol/kg; Inhibition [11]: 100%; ED50 [7]: 0.008 µmol/kg
Cc1cccc(NC(=O)N[C@@H]2N=C(c3ccccc3)c3ccccc3N(CC(=O)c3ccccc3C)C2=O)c1 |  | 1330 |  |  | Inhibition [2]: 72%; inhibition in vivo at 1 µmol/kg [12]: 26%; ED50 [9]: 0.026 µmol/kg; ED50 [10]: 1.9 µmol/kg; ED50 [13]: 0.0083 µmol/kg
Cc1cccc(NC(=O)N[C@@H]2N=C(c3ccccc3)c3ccccc3N(CC(=O)C(C)(C)C)C2=O)c1 |  | 213 | 0.111 µM | 0.00052 µM | Inhibition [2]: 53%; Inhibition [14]: 77%
CC(C)(C)C(=O)CN1C(=O)[C@H](NC(=O)Nc2cccc(N)c2)N=C(c2ccccn2)c2ccccc21 | 62% | 4230 | 1.82 µM | 0.00043 µM | 
CCN(CC)c1cccc(NC(=O)N[C@@H]2N=C(c3ccccc3)c3ccccc3N(CC(=O)C(C)(C)C)C2=O)c1 | 82% | 3990 | 0.558 µM | 0.00014 µM | 
CN(C)c1cccc(NC(=O)N[C@@H]2N=C(c3ccccn3)c3ccccc3N(CC(=O)C(C)(C)C)C2=O)c1 |  | 565 |  |  | Inhibition [8]: 77%; ED50 [9]: 0.014 µmol/kg; Inhibition [14]: 65%; Inhibition [11]: 98%; ED50 [7]: 0.011 µmol/kg
CN(C)c1cccc(NC(=O)N[C@H]2N=C(c3ccccn3)c3ccccc3N(CC(=O)C(C)(C)C)C2=O)c1 |  | 454 | 0.572 µM | 0.00126 µM | 
CC(C)(C)C(=O)CN1C(=O)[C@H](NC(=O)Nc2cccc(N3CCCCC3)c2)N=C(c2ccccn2)c2ccccc21 | 55% | 1120 | 0.944 µM | 0.00084 µM | 
CC(C)(C)C(=O)CN1C(=O)[C@H](NC(=O)Nc2cccc(N3CCCC3)c2)N=C(c2ccccn2)c2ccccc21 | 75% | 2300 | 0.253 µM | 0.00011 µM | 
CC(C)(C)C(=O)CN1C(=O)C(NC(=O)Nc2cccc([N+](=O)[O-])c2)N=C(c2ccccc2)c2ccccc21 (configuration not stated) | 76% | 3680 | 0.589 µM | 0.00016 µM | 
CCN(CC)c1cccc(NC(=O)N[C@@H]2N=C(c3ccccn3)c3ccccc3N(CC(=O)C(C)(C)C)C2=O)c1 | 74% | 2740 | 0.301 µM | 0.00011 µM | 
